Reference: ChEMBL document CHEMBL4706606, “Re-evaluating pretomanid analogues for Chagas disease: Hit-to-lead studies reveal both in vitro and in vivo trypanocidal efficacy” (Eur J Med Chem, 2020)
≈ marks a conversion by molar mass, not a printed value. Calls of active or inactive are those of the source. The rule behind the calls is not given here.

What was measured:
[1] = Kinetic solubility of compound in water sonicated for 15 mins by HPLC analysis
[2] = tested on: Trypanosoma cruzi; assay: Antitrypanosomal activity against Trypanosoma cruzi Tulahuen strain C2C4 amastigotes infected in […] cells assessed as reduction in parasite growth incubated for 48 hrs by chlorophenol red-fl-D-galactopyranoside based colorimetric analysis; format: functional, organism-based; settings: for IC50: Tulahuen strain C2C4, NIH3T3, 48 h; for IC90: Tulahuen strain C2C4, NIH3T3, time 48 hrs
[3] = Inhibition of Trypanosoma cruzi Tulahuen C4 strain CYP51 expressed in Escherichia coli by fluorescence based assay
[4] = tested on: Trypanosoma cruzi; assay: Antitrypanosomal activity against Trypanosoma cruzi Tulahuen strain C2C4 amastigotes infected in […] cells assessed as reduction in parasite growth incubated for 48 hrs by chlorophenol red-fl-D-galactopyranoside based colorimetric analysis relative to control; format: functional
[5] = Metabolic stability in CD-1 mouse liver microsomes assessed as parent compound remaining incubated for 1 hr; format: ADME, Microsome
Method in brief: (§1)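 Pooled human or CD-1 mouse liver microsomes at 0.4 mg/mL microsomal protein. Percent parent remaining after 1 h incubation.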

[6] = Selectivity index, ratio of IC50 for cytotoxicity against rat 3T3 cells to IC50 for antitrypanosomal activity against Trypanosoma cruzi Tulahuen strain C2C4 amastigotes infected in rat 3T3 cells; settings: 3T3 cells
[7] = Metabolic stability in human liver microsomes assessed as parent compound remaining incubated for 1 hr; format: ADME, Microsome; settings: read-out: Stabilty; method in brief: as §1
[8] = Cytotoxicity against rat 3T3 cells assessed as reduction in cell viability incubated for 72 hrs by alamar blue assay; format: ADME, cell-based; settings: NIH3T3, 72 h
[9] = Kinetic solubility of compound in 0.1M HCl at pH 1 sonicated for 15 mins by HPLC analysis; format: physicochemical; settings: read-out: Kinetic_solubility
Method in brief: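 Solid mixed with 0.1 M HCl to a nominal 2 mM, sonicated 15 min, centrifuged 6 min. Supernatant diluted 2-fold and analysed by HPLC. Kinetic solubility from peak area against a DMSO standard solution.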

[10] = tested on: Trypanosoma cruzi; assay: Antitrypanosomal activity against Trypanosoma cruzi Tulahuen strain C2C4 amastigotes infected in rat L6 cells assessed as inhibition of parasite growth incubated for 96 hrs by chlorophenol red-fl-D-galactopyranoside based colorimetric analysis; format: functional, organism-based; settings: for IC50: Tulahuen strain C2C4, L6, 96 h; for IC90: Tulahuen strain C2C4, L6, time 96 hrs
Method in brief: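 Tulahuen strain TcVI T. cruzi expressing β-galactosidase, grown in L6 rat skeletal myoblast host cells. IC50/IC90 growth inhibition. Each value is the mean of ≥2 independent determinations using fresh sample stock.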

[11] = tested on: Trypanosoma cruzi; assay: Antitrypanosomal activity against Trypanosoma cruzi Y strain amastigotes infected in U2OS cells assessed as inhibition of parasite growth at […] by image-based assay relative to control
[12] = Selectivity index, ratio of IC50 for cytotoxicity against rat L6 cells to IC50 for antitrypanosomal activity against Trypanosoma cruzi Tulahuen strain C2C4 amastigotes infected in rat L6 cells
[13] = tested on: L6; assay: Cytotoxicity against rat L6 cells assessed as reduction in cell viability incubated for 72 hrs by alamar blue assay; format: ADME, cell-based; settings: L6, 72 h
[14] = tested on: Trypanosoma cruzi; assay: Antitrypanosomal activity against Trypanosoma cruzi Y strain amastigotes infected in U2OS cells assessed as inhibition of parasite growth at 3.3 ug/ml by image-based assay relative to control
[15] = Half life in human liver microsomes incubated for 60 mins
[16] = tested on: Trypanosoma cruzi; assay: Antitrypanosomal activity against Trypanosoma cruzi Y strain amastigotes infected in U2OS cells assessed as inhibition of parasite growth at 0.37 ug/ml by image-based assay relative to control
[17] = tested on: Trypanosoma cruzi; assay: Antitrypanosomal activity against Trypanosoma cruzi amastigotes assessed as inhibition of parasite growth at 10 ug/ml relative to control
[18] = target: Cytochrome P450 3A4 (Homo sapiens, UniProt P08684); assay: Inhibition of CYP3A4 in human liver microsome using testosterone as substrate
Chain of Cytochrome P450 3A4 (P08684 whole entry): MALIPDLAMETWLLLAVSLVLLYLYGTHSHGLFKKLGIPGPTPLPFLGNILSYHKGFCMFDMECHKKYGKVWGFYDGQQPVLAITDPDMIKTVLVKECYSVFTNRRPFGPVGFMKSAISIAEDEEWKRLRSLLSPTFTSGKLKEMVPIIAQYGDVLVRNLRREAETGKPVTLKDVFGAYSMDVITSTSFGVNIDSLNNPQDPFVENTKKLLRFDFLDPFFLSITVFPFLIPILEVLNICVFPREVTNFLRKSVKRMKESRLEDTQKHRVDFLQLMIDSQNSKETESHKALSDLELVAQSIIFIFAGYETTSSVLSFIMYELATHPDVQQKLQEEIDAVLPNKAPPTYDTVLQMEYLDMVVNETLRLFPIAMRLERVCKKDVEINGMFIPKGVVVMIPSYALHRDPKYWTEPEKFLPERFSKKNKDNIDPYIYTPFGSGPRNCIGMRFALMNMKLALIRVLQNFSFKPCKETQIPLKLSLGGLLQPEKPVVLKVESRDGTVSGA

[19] = Plasma concentration in Swiss mouse at 50 mg/kg, po measured upto 24 hrs by LC-MS/MS analysis
[20] = tested on: Trypanosoma cruzi; assay: (§2) Antitrypanosomal activity against bloodstream trypomastigotes form of Trypanosoma cruzi Tulahuen strain C2C4 infected in Swiss mouse assessed as reduction in parasitemia at 20 mg/kg, po qd administered for 20 days starting from day 8 post infection and measured for 28 days by neubauer haemocytometer based microscopic analysis; format: functional, organism-based; settings: time 20.0 day
Method in brief: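 Female Swiss mice, 5 per group, infected intraperitoneally with 5 x 10⁴ bloodstream trypomastigotes (Tulahuen). Oral dosing once daily for 20 days from day 8 p.i., with the commercial formulation diluted in water for injection. Tail blood (3 μL) taken on days 8 (predose), 9, 12, 14, 16, 19, 21 and 28 p.i., diluted 1:10 in red cell lysis buffer and counted by haemocytometer.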

[21] = tested on: Trypanosoma cruzi; assay: as §2, with “infection followed by cyclophosphamide induced immunosuppression […]” for “infection”, “51” for “28”; format: functional, organism-based; settings: time 20.0 day
Method in brief: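 Same infection (female Swiss mice, 5 x 10⁴ trypomastigotes ip) and 20-day oral course from day 8 p.i. After 10 days' rest, mice with very low or undetectable parasitemia got three cycles of cyclophosphamide, 50 mg/kg ip daily for 4 days then 3 days' rest, starting day 37 p.i. Blood parasitemia checked on days 37, 44, 51 and 58 p.i. by haemocytometer, with PCR detection also used.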

[22] = Thermodynamic solubility of compound in PEG400; format: physicochemical
[23] = tested on: Trypanosoma cruzi; assay: (§3) Antitrypanosomal activity against bloodstream trypomastigotes form of Trypanosoma cruzi CL Brener infected in BALB/c mouse assessed as reduction in parasite in caecum at 50 mg/kg, po qd administered for 5 days starting from day 114 post infection followed by cyclophosphamide induced immunosuppression on days 135, 139 and 143 post infection and measured for 149 days by bioluminescence analysis; format: functional, organism-based; settings: time 5.0 day
Method in brief: (§4)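 Female BALB/c mice, 8 weeks old, ~18 g, 5 per group. Infected i.p. with 10^3 bloodstream trypomastigotes of bioluminescent CL Brener (pTRIX2-RE9h). From day 114 p.i., oral dosing once daily for 5 days: reference drugs at 100 mg/kg in HPMC-SV with 5% DMSO, PEG400 vehicle at 50 mg/kg. Cyclophosphamide 200 mg/kg i.p. on days 135, 139 and 143. Final imaging day 149. Ex vivo organ bioluminescence days 149-151.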

[24] = tested on: Trypanosoma cruzi; assay: Antitrypanosomal activity against bloodstream trypomastigotes form of Trypanosoma cruzi CL Brener infected in BALB/c mouse assessed as reduction of parasite in mouth/nasal region at 50 mg/kg, po qd administered for 5 days starting from day 114 post infection followed by cyclophosphamide induced …; format: functional, organism-based; settings: time 5.0 day
[25] = tested on: Trypanosoma cruzi; assay: Antitrypanosomal activity against bloodstream trypomastigotes form of Trypanosoma cruzi CL Brener infected in BALB/c mouse assessed as reduction of parasite in small intestine at 50 mg/kg, po qd administered for 5 days starting from day 114 post infection followed by cyclophosphamide induced …; format: functional, organism-based; settings: time 5.0 day
[26] = tested on: Trypanosoma cruzi; assay: as §3, with “parasitemia” for “parasite in caecum”, “po” for “po qd”, “administered” for “administered for”, “after” for “starting from day”, “114 days” for “114”, “day” for “days 135, 139 and”; format: functional, organism-based; settings: time 5.0 day; method in brief: as §4
[27] = tested on: Trypanosoma cruzi; assay: as §2, with “at 50” for “at 20”; format: functional, organism-based; settings: time 20.0 day
Method in brief: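 Female Swiss mice, 5 per group, infected i.p. with 5 x 10^4 bloodstream trypomastigotes (Tulahuen). Oral dosing once daily for 20 days from day 8 p.i., vehicle HPMC-SV with 5% DMSO. Tail blood, 3 μL diluted 1:10 in RBC lysis, counted by haemocytometer on days 8–28 p.i.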

Compound	solubility kinetic at 0.25 h [1]	IC50 [2]	IC90 [2]	IC50 [3]	%max [4]	selectivity ratio [6]	IC50 [8]	IC50 [10]	IC90 [10]	selectivity ratio [12]	IC50 [13]	other results
O=[N+]([O-])c1cn2c(n1)OC[C@H](OCC#Cc1ccc(-c3ccc(C(F)(F)F)cc3)cn1)C2	0.68 µg/mL (≈ 1.53 µM)	270 nM	1700 nM	> 10000 nM	95%	> 137	> 37000 nM					remaining at 1 h [5]: 76%; remaining at 1 h [7]: 58%; solubility kinetic at 0.25 h [9]: 7.6 µg/mL (≈ 17.1 µM)
O=[N+]([O-])c1nc2n(n1)C[C@H](O)CO2	8750 µg/mL (≈ 47000 µM)							1600 nM	6300 nM	> 63	> 100000 nM	inhibition at […] [11]: 58%
CC1(COc2ccc(-c3ccc(F)cc3)cn2)CCn2cc([N+](=O)[O-])nc2O1 (stereo not given)												inhibition at 3.3 µg/mL [14]: 50%
O=[N+]([O-])c1cn2c(n1)OC[C@@H](OCC#Cc1ccc(-c3ccc(OC(F)(F)F)cc3)cn1)C2	0.49 µg/mL (≈ 1.06 µM)	730 nM	1000 nM	> 10000 nM	99%	> 51	> 37000 nM	320 nM	990 nM	> 313	> 100000 nM	half-life at 1 h [15]: > 4.17 h; inhibition at 0.37 µg/mL [16]: 44%
O=[N+]([O-])c1cn2c(n1)OC[C@@H](OCc1ccc(-c3ccc(C(F)(F)F)cc3Cl)cc1)C2	0.48 µg/mL (≈ 1.06 µM)							3700 nM	8000 nM	9.2	34000 nM	inhibition at 10 µg/mL [17]: 94%; IC50 [18]: > 20000 nM; half-life at 1 h [15]: > 4.17 h; concentration at 24 h [19]: 9.1 µM
CC[C@@H]([C@H](C)O)n1ncn(-c2ccc(N3CCN(c4ccc(OC[C@@H]5CO[C@@](Cn6cncn6)(c6ccc(F)cc6F)C5)cc4)CC3)cc2)c1=O [POSACONAZOLE]		1.2 nM	4.9 nM	52 nM	85%	> 833	> 1000 nM					Activity [20]: Active; Activity [21]: Active
O=[N+]([O-])c1cn2c(n1)OC[C@H](OCC#Cc1ccc(-c3ccc(OC(F)(F)F)cc3)cn1)C2	< 0.1 µg/mL	670 nM	2200 nM	> 10000 nM	94%	> 55	> 37000 nM					remaining at 1 h [5]: 74%; remaining at 1 h [7]: 68%; solubility kinetic at 0.25 h [9]: 3 µg/mL (≈ 6.52 µM)
O=[N+]([O-])c1cn2c(n1)OC[C@H](OCc1ccc(-c3ccc(C(F)(F)F)cc3Cl)cn1)C2	1 µg/mL (≈ 2.2 µM)							670 nM	2900 nM	75	50000 nM	solubility kinetic at 0.25 h [9]: 299 µg/mL (≈ 657 µM)
CC1(COCc2ccc(OCc3ccccc3)cc2)Cn2cc([N+](=O)[O-])nc2S1(=O)=O (stereo not given)	< 0.1 µg/mL							83 nM	240 nM	> 1200	> 100000 nM	inhibition at 3.3 µg/mL [14]: 59%; half-life at 1 h [15]: 0.417 h
O=[N+]([O-])c1cn2c(n1)OC[C@H](Oc1ccc(OC(F)(F)F)cc1)C2		1200 nM	1700 nM	> 10000 nM	99%	> 61	> 73000 nM	400 nM	1000 nM	> 250	> 100000 nM	solubility thermodynamic [22]: 21000 µg/mL (≈ 60800 µM); Activity [23]: Active; Activity [24]: Active; Activity [25]: Active; Activity [26]: Active; concentration at 24 h [19]: 11 µM
O=[N+]([O-])c1cn2c(n1)OC[C@@H](OCC#Cc1ccc(-c3ccc(C(F)(F)F)cc3)cn1)C2	0.33 µg/mL (≈ 0.743 µM)	510 nM	1700 nM	> 10000 nM	97%	> 73	> 37000 nM	230 nM	590 nM	> 435	> 100000 nM	inhibition at […] [11]: 48%
O=[N+]([O-])c1cn2c(n1)OCC(COc1ccc(-c3ccc(F)cc3)cn1)C2 (stereo not given)	1.1 µg/mL (≈ 2.97 µM)							22 nM	190 nM	> 4540	> 100000 nM	inhibition at […] [11]: 29%
CC1(COc2ccc(OC(F)(F)F)cc2)CCn2cc([N+](=O)[O-])nc2O1 (stereo not given)			1000 nM		100%			450 nM	930 nM			inhibition at 3.3 µg/mL [14]: 52%; Activity [27]: Active
